Inconclusive results are not listed.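 Rule for the calls, unless noted: active = viability increase at or above a cutoff of the median across tested compounds plus 3 SD (cut at about 8.5% in these data, passing the limit was not always enough); inconclusive = some gains above the cutoff, reason not given; inactive = the rest.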
Tests used:
[1] = S. cerevisiae growth inhibition in permissive medium (OD615), pilot counter-assay for S. cerevisiae lifespan shortening project, permissive growth control (AID 705;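 active = growth inhibition above 25% in both replicates, a cutoff set 3 SD above the mean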); details: OD615, 24 h, at 10 µM, stronger effect = higher value
How it was run: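 Test system: Saccharomyces cerevisiae strain carrying genetically modified DeaD replicative-lifespan system; buffer or medium: SC raffinose/galactose permissive medium; dosing: one dose 10 µM, DMSO 0.25% final; times: 24 h exposure, 30 °C; measured by: OD at 615 nm; read-out basis: growth inhibition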

[2] = S. cerevisiae growth inhibition in restrictive medium, OD615, pilot screen, restrictive growth control, yeast lifespan reduction project (AID 706;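 active = growth inhibition above a set limit, 3 SD over mean compound inhibition, in both replicates, cut at about 43% in these data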;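 note: modified DeaD lifespan yeast strain shifted to restrictive glucose medium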); details: OD615, 48 h, at 10 µM, stronger effect = higher value
How it was run: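 material = engineered S. cerevisiae DeaD strain | buffer or medium = glucose-based CSMM-D restrictive medium | dosing = one concentration, 10 µM final, 0.25% DMSO | schedule = 4 h pre-growth plus 48 h compound exposure, 30 °C | detection = OD615 absorbance reading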

[3] = doxorubicin toxicity protection in MRP-1 cells – H69AR cells, CellTiter-Glo, duplicate, MRP-1 activator project, pilot screen (AID 807); details: H69AR viability with doxorubicin, CellTiter-Glo luminescence; at 10 µM; stronger effect = higher value;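 note: compound pretreatment 18-22 h then 72 h combined with doxorubicin; 0% = doxorubicin alone and 100% = vehicle without doxorubicin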
[4] = viability of HCT116 without oncogenic beta-catenin – human colon tumor cells, pilot screen (AID 823;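 active = cell viability at or below a set limit in both duplicate runs, the limit being the all-compound median minus 4 SD, cut at about 23% in these data, passing the limit was not always enough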;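 note: 0% = wells killed by 20 µM Hyamine and 100% = untreated DMSO cell wells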); details: HCT116 beta-catenin knockout viability, CellTiter-Glo, 60 h; at 10 µM; stronger effect = lower value
[5] = viability of PTEN-null HCT116 cells – cell-based, HCT116 clonal line, CellTiter-Glo, pilot screen (AID 824;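 active = viability at or below 27.92% in each of two runs, the all-compound median minus 4 SD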;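 note: 0% = 20 µM Hyamine control and 100% = vehicle cell control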); details: HCT116 PTEN-deleted viability, 60 h, at 10 µM, stronger effect = lower value
[6] = RAM pathway blockade in budding yeast – dse1pr::URA3 reporter, 5-FOA selection, pilot screen (AID 869;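 active = inhibition over a set limit, the all-compound mean plus 3 SD, in both replicate runs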;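 note: 0% = DMSO wells with no growth and 100% = 10 µM 1-NA-PP1 with full growth; RAM network block rescues cells from 5-FOA so hits raise OD615 growth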); details: S. cerevisiae dse1pr::URA3 5-FOA growth, OD615, 2 d; at 10 µM; stronger effect = higher value; strain carries analog-sensitive mutant Cbk1 kinase
[7] = RAM signaling pathway blockade in yeast – S. cerevisiae, Pdr1DBD-CYC8 efflux-inhibited sensitized strain, primary screen (AID 1298;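 active = RAM network inhibition above 8.4% in each of two replicates, 3 SD over the compound average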;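 note: 0% = DMSO untreated cells without growth and 100% = 10 µM 1-NA-PP1 full growth; higher means more yeast growth rescued from 5-FOA killing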); details: S. cerevisiae cbk1-as DSE1-URA3 strain, 5-FOA growth OD615, 2 d; at 50 µM; stronger effect = higher value

Cc1ccc(N(CC(N)=O)C2SC(=O)N(C)C2=O)cc1 (stereo not drawn)
inactive: growth inhibition [1] -11.9% | growth inhibition [2] -7.83% | viability increase [3] -2.96% | viability [4] 97.8% | viability [5] 102% | inhibition [6] 1.09% | RAM network inhibition [7] 3.14%

COc1cccc(C(=O)NC2CC3CCCC(C2)N3CC(=O)Nc2ccc(N(C)C)cc2)c1 (stereo not drawn)
inactive: growth inhibition [1] -14.1% | growth inhibition [2] -14.7% | viability increase [3] -0.9% | viability [4] 85.4% | viability [5] 87.8% | inhibition [6] 0.955% | RAM network inhibition [7] 1.97%

c1nc2nc3c(c(N4CCOCC4)n2n1)CCCC3
inactive: growth inhibition [1] -6.33% | growth inhibition [2] 11.4% | viability increase [3] -1.47% | viability [4] 103% | viability [5] 99.7% | inhibition [6] 0.645% | RAM network inhibition [7] 0.44%

COC(=O)CC1Oc2ccc(C)cc2NC1=O (stereo not drawn)
inactive: growth inhibition [1] -4.56% | growth inhibition [2] -1.75% | viability increase [3] 2.26% | viability [4] 101% | viability [5] 101% | inhibition [6] 0.27% | RAM network inhibition [7] 2.35%

CC12CC(NC(=O)N1CCc1ccccc1)c1ccccc1O2 (stereo not drawn)
inactive: growth inhibition [1] -8.73% | growth inhibition [2] -25% | viability increase [3] -3.43% | viability [4] 74.9% | viability [5] 73.8% | inhibition [6] 1.45% | RAM network inhibition [7] 5.31%

CCc1nnc(NC(=O)CCN2C(=O)CCC2=O)s1
inactive: growth inhibition [1] 4.12% | growth inhibition [2] 5.96% | viability increase [3] 0.69% | viability [4] 97.3% | viability [5] 93.6% | inhibition [6] 0.52% | RAM network inhibition [7] 3.17%

O=C(CN1CCOc2ccccc21)NC1CCN(Cc2ccccc2)CC1
inactive: growth inhibition [1] -5.57% | growth inhibition [2] -4.21% | viability increase [3] -3.28% | viability [4] 77% | viability [5] 85.5% | inhibition [6] 3.18% | RAM network inhibition [7] 5.65%

Cn1c(Cn2c(=O)sc3ccccc32)nnc1SCC(N)=O
inactive: growth inhibition [1] -17.4% | growth inhibition [2] -3.94% | viability increase [3] 0.08% | viability [4] 110% | viability [5] 88% | inhibition [6] 1.82% | RAM network inhibition [7] 3.26%

COc1ccc(-c2noc(Cc3cccs3)n2)cc1
inactive: growth inhibition [1] 0.04% | growth inhibition [2] 3.45% | viability increase [3] -2.47% | viability [4] 102% | viability [5] 93.3% | inhibition [6] 2.76% | RAM network inhibition [7] 4.89%

COc1ccccc1Nc1cc(C(=O)NCCCN2CCOCC2)c2ccccc2n1
inactive: growth inhibition [1] -7.99% | growth inhibition [2] -0.795% | viability increase [3] -3.47% | viability [4] 89.1% | viability [5] 91.4% | inhibition [6] 0.455% | RAM network inhibition [7] 0.58%

COCCN1C=C(C(=O)OC)C(c2ccc3c(c2)OCO3)C(C(=O)OC)=C1
inactive: growth inhibition [1] -9.64% | growth inhibition [2] 1.92% | viability increase [3] 2.8% | viability [4] 97.9% | viability [5] 102% | inhibition [6] -0.19% | RAM network inhibition [7] 3.59%

O=C(CCCCn1c(=O)[nH]c2ccccc2c1=O)N1CCN(c2ncccn2)CC1
inactive: growth inhibition [1] -13.4% | growth inhibition [2] -20.2% | viability increase [3] -1.54% | viability [4] 104% | viability [5] 105% | inhibition [6] 0.76% | RAM network inhibition [7] 0.58%

O=C(Cn1cnc2c(cnn2-c2ccccc2)c1=O)c1ccc(Cl)cc1
inactive: growth inhibition [1] -3.83% | growth inhibition [2] -12.3% | viability increase [3] 1.75% | viability [4] 94.3% | viability [5] 90.2% | inhibition [6] 0.5% | RAM network inhibition [7] 3.34%

COc1cccc(CN2CCNC(=O)C2CC(=O)O)c1OC (stereo not drawn)
inactive: growth inhibition [1] -18.3% | growth inhibition [2] -12.7% | viability increase [3] -2.76% | viability [4] 101% | viability [5] 97% | inhibition [6] 1.81% | RAM network inhibition [7] 2.85%

COc1ccc(C2(CNC(C)=O)CCOCC2)cc1OC
inactive: growth inhibition [1] -14.1% | growth inhibition [2] -2.29% | viability increase [3] 1.21% | viability [4] 103% | viability [5] 97.8% | inhibition [6] 2.54% | RAM network inhibition [7] -0.32%

COc1ccc2c(c1)CCc1c(C(=O)NCc3ccc(F)cc3)noc1-2
inactive: growth inhibition [1] -8.49% | growth inhibition [2] -0.25% | viability increase [3] 1.03% | viability [4] 100% | viability [5] 103% | inhibition [6] 1.86% | RAM network inhibition [7] 4.87%

CC(CNC(=O)C1CCCCC1)NC(=O)C1CCCCC1 (stereo not drawn)
inactive: growth inhibition [1] -7.69% | growth inhibition [2] -6.86% | viability increase [3] 0.64% | viability [4] 89.6% | viability [5] 92.5% | inhibition [6] 0.08% | RAM network inhibition [7] 4%

Cc1ccc(-n2nnc3c(=O)n(CC(=O)N4CCOCC4)cnc32)cc1
inactive: growth inhibition [1] -0.37% | growth inhibition [2] 0.95% | viability increase [3] -1.94% | viability [4] 101% | viability [5] 94.2% | inhibition [6] 1.23% | RAM network inhibition [7] 3.05%

COCCN1C(=O)C(CC(=O)Nc2ccc(C(=O)O)cc2)SC1=Nc1ccccc1 (stereo not drawn)
inactive: growth inhibition [1] -12.5% | growth inhibition [2] -19.2% | viability increase [3] -2.07% | viability [4] 96.4% | viability [5] 97.6% | inhibition [6] 2.39% | RAM network inhibition [7] 2.48%

N#Cc1ccc(OCCN2C(=O)NC3(CCSC3)C2=O)cc1 (stereo not drawn)
inactive: growth inhibition [1] -2.65% | growth inhibition [2] -19% | viability increase [3] -1.88% | viability [4] 101% | viability [5] 94.4% | inhibition [6] 0.975% | RAM network inhibition [7] 0.56%

CC(=O)C1C(c2ccc(OC(F)F)cc2)NC(=O)NC1(O)C(F)(F)F (stereo not drawn)
inactive: growth inhibition [1] 3.71% | growth inhibition [2] -6.05% | viability increase [3] 0.74% | viability [4] 107% | viability [5] 97.4% | inhibition [6] 0.31% | RAM network inhibition [7] 5.93%

Cn1c(NC(=O)c2ccc(C(C)(C)C)cc2)cc(=O)n(C)c1=O
inactive: growth inhibition [1] -2.62% | growth inhibition [2] -6.46% | viability increase [3] -2.04% | viability [4] 91.1% | viability [5] 96.5% | inhibition [6] 1.97% | RAM network inhibition [7] 1.63%

O=C(NCc1ccccn1)C1CCN(S(=O)(=O)N2CCCC2)CC1
inactive: growth inhibition [1] -5.04% | growth inhibition [2] -10% | viability increase [3] -0.46% | viability [4] 109% | viability [5] 95.7% | inhibition [6] 0.3% | RAM network inhibition [7] 3.61%

c1ccc2c(c1)OCC(c1csc3ncnc(N4CCOCC4)c13)O2 (stereo not drawn)
inactive: growth inhibition [1] -14.1% | growth inhibition [2] -9.32% | viability increase [3] -3.2% | viability [4] 94.4% | viability [5] 75.7% | inhibition [6] 1.26% | RAM network inhibition [7] 8.63%

From PubChem BioAssay
